Rows were chosen to be rich in hits. Some 1.2% of all compounds tested hit in one or more screens of this group.
TNAP inh no acc: inhibitors of human TNAP without phosphate acceptor; purified TNAP, CDP-star luminescence, 30 min; inhibition, % at 20 µM; actives 0.26% (n = 200,000);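 active means tissue-nonspecific alkaline phosphatase inhibition above about 50% at 20 µM in the single-dose screen, limit read from the data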
Target sequence (P05186 whole entry, looked up): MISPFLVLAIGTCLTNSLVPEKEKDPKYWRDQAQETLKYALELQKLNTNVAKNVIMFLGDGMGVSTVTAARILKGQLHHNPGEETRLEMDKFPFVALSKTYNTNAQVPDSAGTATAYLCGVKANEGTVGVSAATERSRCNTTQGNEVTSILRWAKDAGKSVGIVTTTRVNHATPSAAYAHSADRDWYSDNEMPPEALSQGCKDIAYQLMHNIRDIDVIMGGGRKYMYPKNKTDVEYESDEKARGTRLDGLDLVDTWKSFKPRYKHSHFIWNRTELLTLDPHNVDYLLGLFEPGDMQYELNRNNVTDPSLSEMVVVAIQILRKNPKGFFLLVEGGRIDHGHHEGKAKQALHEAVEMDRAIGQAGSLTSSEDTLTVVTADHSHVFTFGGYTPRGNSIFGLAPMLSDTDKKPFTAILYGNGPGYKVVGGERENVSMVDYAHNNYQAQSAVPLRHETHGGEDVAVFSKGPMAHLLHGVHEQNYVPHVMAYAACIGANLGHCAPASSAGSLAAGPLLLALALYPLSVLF
Insulin prom inh: TRM-6 insulin promoter activity inhibition; TRM-6 cells, insulin promoter-eGFP reporter, imaging; reporter expression induced with tamoxifen; inhibition, % at 2 µM; actives 0.9% (n = 130,000); AID 1273;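 active means inhibition above the mean plus 3 SD, with well images judged a real hit on visual review, cut at about 60% in these data, passing the limit was not always enough; inconclusive means inhibition over the cutoff but images rejected on review; inactive means inhibition not above the cutoff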
TNAP act hiacc: TNAP (human) activation, high acceptor. 200,000 tested, under 10 active. activation factor at 20 µM. P05186. purified TNAP, CDP-star luminescence, 1 M DEA, 30 min; stronger effect = higher value; 0 = EDTA background, 1 = DMSO-only activity;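 active means activation factor at least 2 at 20 µM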
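Dosing: 20 µM single point. System: human TNAP. Amount: TNAP 1/800 final. Incubation: 30 min, room temperature. Read-out: TNAP activation factor scaled between EDTA and DMSO control wells. Signal: luminescence from CDP-star hydrolysis. Medium: 1 M DEA, pH 9.8, Mg2+, Zn2+. Control set: EDTA negative control, DMSO positive control.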
HMGR II inh: blocks class II HMG-CoA reductase of Enterococcus faecalis; AID 1066; purified E. faecalis HMGR, NADPH absorbance 340 nm kinetic; inhibition, % at 10 µM; actives 0.41% (n = 190,000);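 active means inhibition above a set limit, the median over all tested compounds plus 3 SD, cut at about 9.5% in these data; inconclusive means no clear call, values can overlap the other calls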;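 further: enzyme runs in reverse so mevalonate oxidation gives rising NADPH absorbance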
TNAP inh hiacc: TNAP (human) inhibition, high acceptor. inhibition, % at 20 µM. purified TNAP, CDP-star luminescence, 1 M DEA. P05186. actives 0.03% (n = 200,000). AID 1135;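 active means over 50% inhibition of tissue-nonspecific alkaline phosphatase at 20 µM in the single-dose screen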
Hits are given with their value; i = inactive; ? = inconclusive; nt = not tested or not shown.

SMILES	TNAP inh no acc	Insulin prom inh	TNAP act hiacc	HMGR II inh	TNAP inh hiacc
N=c1c2c(-c3ccccc3)c(-c3ccccc3)n(Cc3ccco3)c2ncn1CCCN1CCOCC1	i	nt	i	11	i
CCCCN1C(=O)/C(=C/C=C2\SCCN2C)SC1=S	i	i	i	i	52
COc1cc(OC)c(N(C)S(=O)(=O)c2cccc(C(=O)OCC(=O)NCc3ccco3)c2)cc1Cl	i	nt	i	i	i
CC(=O)Nc1ccc(Cc2nc3ccccc3[nH]2)cc1	i	nt	i	16	i
O=C(c1ccc(Cl)cc1)N(Cc1ccccc1F)N1C(=O)CCCC1=O	i	nt	i	i	i
CC1CCCN(Cc2nc(Cc3ccccc3Cl)no2)C1 (stereo unspecified)	i	nt	i	i	i
O=C(/C=C/c1ccccc1Cl)Nn1cnc2ccccc2c1=O	i	i	i	i	i
CCOC(=O)c1sc(NC(C)=O)c(C(=O)OCC)c1C	i	nt	i	i	i
CC(C)(C)c1ccc(CN2N=C(/C=C/c3ccccc3)CCC2=O)cc1	i	i	i	i	i
Cc1ccc(-n2cnc3sc(C)c(C)c3c2=O)cc1	i	i	i	13	i
O=C(COC(=O)CC12CC3CC(CC(C3)C1)C2)Nc1ncc(Cl)cc1Cl	i	100	i	i	i
Cc1cc(N2CCN(c3nc(-c4ccc([N+](=O)[O-])cc4)cs3)CC2)c2ccccc2n1	i	i	i	14	i
Cc1cccc(-c2n[nH]c(=S)n2/N=C/c2ccc(C)o2)c1	i	i	i	i	i
O=C(Nc1ccc2c(c1)OCO2)N1CCOCC1	i	i	i	i	i
COc1cc(/C=N/NC(=O)c2cccnc2)ccc1OS(=O)(=O)c1cc(C)ccc1C	i	i	i	i	i
CCCCn1c(SCC(=O)c2ccccc2)nc2ccsc2c1=O	i	i	i	i	i
CCCc1c(C)[nH]c2ccccc2c1=O	i	71	i	i	i
COc1ccccc1-n1cnnc1SCC(=O)N1CC(=O)Nc2ccccc21	i	i	i	9.6	i
Cc1cc(C)c(S(C)(=O)=O)c(N(C)N)n1	i	75	i	i	i
O=C(N/N=C/c1ccc(O)c(O)c1)c1cccc(S(=O)(=O)N2CCCCC2)c1	78	nt	i	i	i
c1ccc(CNc2nc(-c3cccs3)nc3ccccc23)nc1	i	92	i	i	i
CCCCNc1nc2ccccc2[nH]1	i	100	i	i	i
CN1CCCC1CCNC1C2CC3CC(C2)CC1C3 (stereo unspecified)	i	i	i	i	i
Cc1cccc(C)c1NC(=O)C(NC(=O)c1ccccn1)c1ccccc1[N+](=O)[O-] (stereo unspecified)	i	i	i	i	i
COC(=O)C(Cc1ccccc1)P(=O)(c1ccccc1)c1ccccc1 (stereo unspecified)	i	i	i	i	i
SMILES	TNAP inh no acc	Insulin prom inh	TNAP act hiacc	HMGR II inh	TNAP inh hiacc
COC(=O)c1cc(-c2ccc(Cl)cc2)n[nH]1	87	nt	i	i	i
Cc1nc(N)nc(N)c1/C=C/C(C)(C)c1ccc(Cl)cc1	i	i	i	i	i
Cc1ccc(NC(=O)CNc2ccccc2CN(C)C2CCCCC2)cc1	i	nt	i	i	i
CCCCCCN1C2=NCCN2c2ccccc21	i	84	i	i	i
COc1ccc(NC2=C(c3ccc(OC)cc3)C(=O)c3ccccc32)cc1	i	i	i	i	i
C=CCNC(=O)COC(=O)c1ccc(C)c(NC(=O)c2ccco2)c1	i	73	i	i	i
CCOc1ccc(CN2CCCC(CNC(=O)c3ccc(F)cc3)C2)cc1CO (stereo unspecified)	i	i	i	i	i
CC(C)OCCCNC(=O)Nc1cccc2ccccc12	i	nt	i	14	i
CC(C)Cc1cc(C(=O)N2CCC(N3CCC(C(=O)N4CCOCC4)CC3)CC2)n[nH]1	88	i	i	i	i
Nc1c2c(nc3ccc(Br)cc13)N(c1ccccc1)CC2	i	i	i	i	i
Cc1ccc(S(=O)(=O)N2CCC(=O)N(C(CO)Cc3ccccc3)CC2)cc1 (stereo unspecified)	i	i	i	12	i
COc1ccc(C(=O)NC(C)(C)C)cc1S(=O)(=O)N1CCCC1	i	i	i	i	i
CC1=C(C(=O)OCc2ccccc2)C(/C=C/c2ccccc2)NC(=S)N1 (stereo unspecified)	i	nt	i	10	i
COc1ccc(C2OCC3(CO2)SC(=O)NC3=O)cc1 (stereo unspecified)	i	73	i	i	i

High-throughput results deposited in PubChem by several laboratories.
